Reference: ChEMBL document CHEMBL1126849, “Synthesis of A-ring fluorinated derivatives of (17 alpha,20E/Z)-[125I]iodovinylestradiols: effect on receptor binding and receptor-mediated target tissue uptake” (J Med Chem, 1993)

Molecular target: T1, Estrogen receptor (Mus musculus) (UniProt O08537+P19785)
Experiment: Relative binding affinity (RBA) against murine cytoplasmic estrogen receptor incubated at 0-4 degree Celsius for 18 hours
Format: protein assay
Procedure, shortened: (§1)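 Competitive binding on murine uterine cytoplasmic extract with 20 nM [3H]estradiol and competitor steroids at 2 nM–20 μM, incubated 18 h at 0–4 °C. RBA = 100 × ratio of […] concentration giving 50% competition for specific binding. Mean of three experiments with SD.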

T1 sequence (O08537 whole entry, looked up): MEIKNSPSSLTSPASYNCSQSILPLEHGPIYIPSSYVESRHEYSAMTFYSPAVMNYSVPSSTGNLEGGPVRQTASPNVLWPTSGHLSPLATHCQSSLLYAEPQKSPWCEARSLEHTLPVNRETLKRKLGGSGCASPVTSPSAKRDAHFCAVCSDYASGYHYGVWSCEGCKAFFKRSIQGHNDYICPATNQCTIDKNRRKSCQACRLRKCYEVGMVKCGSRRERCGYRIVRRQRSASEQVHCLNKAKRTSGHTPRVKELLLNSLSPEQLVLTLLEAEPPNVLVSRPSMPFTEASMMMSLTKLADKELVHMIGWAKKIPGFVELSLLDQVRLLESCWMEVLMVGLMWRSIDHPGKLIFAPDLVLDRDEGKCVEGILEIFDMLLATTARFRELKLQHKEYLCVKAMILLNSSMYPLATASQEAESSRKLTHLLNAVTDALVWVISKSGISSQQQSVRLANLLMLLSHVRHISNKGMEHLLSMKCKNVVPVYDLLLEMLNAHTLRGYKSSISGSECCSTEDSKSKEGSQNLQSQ
T1 sequence (P19785 whole entry, looked up): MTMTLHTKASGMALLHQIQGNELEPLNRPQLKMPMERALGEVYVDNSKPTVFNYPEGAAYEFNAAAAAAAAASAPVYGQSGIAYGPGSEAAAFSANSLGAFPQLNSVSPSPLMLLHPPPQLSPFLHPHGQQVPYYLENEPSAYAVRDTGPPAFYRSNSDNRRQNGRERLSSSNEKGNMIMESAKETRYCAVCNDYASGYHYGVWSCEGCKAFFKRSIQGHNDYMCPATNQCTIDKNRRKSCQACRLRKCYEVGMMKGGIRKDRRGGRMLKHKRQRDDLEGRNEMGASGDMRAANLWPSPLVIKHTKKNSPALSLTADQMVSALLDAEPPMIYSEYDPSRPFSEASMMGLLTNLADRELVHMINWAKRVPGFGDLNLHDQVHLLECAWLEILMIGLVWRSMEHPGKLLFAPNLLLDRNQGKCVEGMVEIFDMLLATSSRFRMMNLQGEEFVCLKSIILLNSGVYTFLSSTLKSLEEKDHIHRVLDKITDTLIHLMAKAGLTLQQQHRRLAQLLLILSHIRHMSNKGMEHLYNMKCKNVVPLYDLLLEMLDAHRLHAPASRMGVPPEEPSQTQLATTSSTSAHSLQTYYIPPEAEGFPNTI

RBA | SMILES
46.7 | C[C@]12CC[C@@H]3c4ccc(O)cc4CC[C@H]3[C@@H]1CC[C@@]2(O)/C=C\I
73.1 | C=C[C@]1(O)CC[C@H]2[C@@H]3[C@H](C)Cc4cc(O)ccc4[C@H]3CC[C@@]21C
39.7 | C[C@]12CC[C@@H]3c4ccc(O)cc4CC[C@H]3[C@@H]1CC[C@@]2(O)/C=C/I
119 | C=C[C@]1(O)CC[C@H]2[C@@H]3CCc4c(ccc(O)c4F)[C@H]3CC[C@@]21C
15.9 | C=C[C@]1(O)CC[C@H]2[C@@H]3CCc4cc(O)c(F)cc4[C@H]3[C@@H](OC)C[C@@]21C
62.4 | C=C[C@]1(O)CC[C@H]2[C@@H]3[C@H](C)Cc4c(ccc(O)c4F)[C@H]3CC[C@@]21C
43.2 | C[C@@H]1Cc2cc(O)ccc2[C@H]2CC[C@@]3(C)[C@@H](CC[C@@]3(O)/C=C/I)[C@H]12
64.3 | C=C[C@]1(O)CC[C@H]2[C@@H]3CCc4cc(O)c(F)cc4[C@H]3CC[C@@]21C
33.3 | C=C[C@]1(O)CC[C@H]2[C@@H]3[C@H](C)Cc4cc(O)c(F)cc4[C@H]3CC[C@@]21C
15.3 | C=C[C@]1(O)CC[C@H]2[C@@H]3CCc4cc(O)ccc4[C@H]3[C@@H](OC)C[C@@]21C
44.9 | C[C@@H]1Cc2cc(O)ccc2[C@H]2CC[C@@]3(C)[C@@H](CC[C@@]3(O)/C=C\I)[C@H]12
16.7 | C=C[C@]1(O)CC[C@H]2[C@@H]3CCc4c(ccc(O)c4F)[C@H]3[C@@H](OC)C[C@@]21C
27.7 | CO[C@H]1C[C@@]2(C)[C@@H](CC[C@@]2(O)/C=C/I)[C@@H]2CCc3cc(O)ccc3[C@H]21
32 | CO[C@H]1C[C@@]2(C)[C@@H](CC[C@@]2(O)/C=C\I)[C@@H]2CCc3cc(O)ccc3[C@H]21

Molecular target: T1, Estrogen receptor (Mus musculus)
Experiment: Relative binding affinity (RBA) for murine cytoplasmic estrogen receptor at 4C for 18 hr
Format: protein assay
Procedure, shortened: as §1

RBA | SMILES
119 | C#C[C@]1(O)CC[C@H]2[C@@H]3CCc4c(ccc(O)c4F)[C@H]3CC[C@@]21C

Molecular target: T1, Estrogen receptor (Mus musculus)
Experiment: Relative binding affinity (RBA) for murine cytoplasmic estrogen receptor at 25 degree C for 2 hr
Format: protein assay
Procedure, shortened: (§2)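 Murine uterine cytoplasmic extract incubated 2 h at 4 °C or at 25 °C with 20 nM [3H]estradiol and competitors at 2 nM–20 μM. RBA is taken as 100 × the ratio of competitor to unlabeled estradiol concentration needed for 50% competition of specific [3H]estradiol binding.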

RBA | SMILES
166 | C#C[C@]1(O)CC[C@H]2[C@@H]3CCc4c(ccc(O)c4F)[C@H]3CC[C@@]21C

Molecular target: T1, Estrogen receptor (Mus musculus)
Experiment: Relative binding affinity (RBA) for murine cytoplasmic estrogen receptor at 4C for 2 hr
Format: protein assay
Procedure, shortened: as §2

RBA | SMILES
80 | C#C[C@]1(O)CC[C@H]2[C@@H]3CCc4c(ccc(O)c4F)[C@H]3CC[C@@]21C
